Test results from ChEMBL document CHEMBL4825702, “5-Aminonaphthalene derivatives as selective nonnucleoside nuclear receptor binding SET domain-protein 2 (NSD2) inhibitors for the treatment of multiple myeloma” (Eur J Med Chem, 2021).
Calls of active or inactive are those of the source. The calls are words filed in the database; no cut-off is given here.

How the values were obtained:
[1] = target: Histone-arginine methyltransferase CARM1 (Homo sapiens, UniProt Q86X55); experiment: Inhibition of PRMT4 (unknown origin) using SAM as substrate preincubated for 10 mins followed by substrate addition measured after 4 hrs by AlphaLISA method
Histone-arginine methyltransferase CARM1, sequence (Q86X55 whole entry): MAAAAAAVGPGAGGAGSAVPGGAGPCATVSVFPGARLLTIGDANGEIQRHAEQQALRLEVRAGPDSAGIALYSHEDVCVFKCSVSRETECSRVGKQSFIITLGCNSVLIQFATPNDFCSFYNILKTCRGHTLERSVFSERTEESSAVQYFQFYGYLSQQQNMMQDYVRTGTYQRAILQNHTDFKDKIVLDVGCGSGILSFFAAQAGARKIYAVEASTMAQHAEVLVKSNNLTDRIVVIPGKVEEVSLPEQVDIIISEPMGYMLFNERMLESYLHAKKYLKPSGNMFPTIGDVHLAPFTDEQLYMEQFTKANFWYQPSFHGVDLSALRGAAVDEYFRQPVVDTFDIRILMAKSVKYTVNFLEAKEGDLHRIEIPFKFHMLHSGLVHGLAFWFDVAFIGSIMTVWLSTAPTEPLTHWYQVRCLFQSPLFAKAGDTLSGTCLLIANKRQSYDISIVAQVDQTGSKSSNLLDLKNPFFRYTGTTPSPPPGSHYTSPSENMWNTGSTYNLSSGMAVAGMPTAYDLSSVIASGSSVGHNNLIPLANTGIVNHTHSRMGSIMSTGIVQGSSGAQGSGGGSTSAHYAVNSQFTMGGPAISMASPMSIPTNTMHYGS

[2] = test system: RS4-11; experiment: Antiproliferative activity against human RS4-11 cells assessed as reduction in cell viability incubated for 6 days by CCK8 assay; conditions: RS4-11, 6 days
[3] = target: Histone-lysine N-methyltransferase NSD2 (Homo sapiens, UniProt O96028, E1009K); experiment: Inhibition of NSD2 E1009K mutant (unknown origin) using SAM as substrate preincubated for 10 mins followed by substrate addition measured after 4 hrs by AlphaLISA method
Histone-lysine N-methyltransferase NSD2, sequence (O96028 whole entry, looked up, stated change not applied): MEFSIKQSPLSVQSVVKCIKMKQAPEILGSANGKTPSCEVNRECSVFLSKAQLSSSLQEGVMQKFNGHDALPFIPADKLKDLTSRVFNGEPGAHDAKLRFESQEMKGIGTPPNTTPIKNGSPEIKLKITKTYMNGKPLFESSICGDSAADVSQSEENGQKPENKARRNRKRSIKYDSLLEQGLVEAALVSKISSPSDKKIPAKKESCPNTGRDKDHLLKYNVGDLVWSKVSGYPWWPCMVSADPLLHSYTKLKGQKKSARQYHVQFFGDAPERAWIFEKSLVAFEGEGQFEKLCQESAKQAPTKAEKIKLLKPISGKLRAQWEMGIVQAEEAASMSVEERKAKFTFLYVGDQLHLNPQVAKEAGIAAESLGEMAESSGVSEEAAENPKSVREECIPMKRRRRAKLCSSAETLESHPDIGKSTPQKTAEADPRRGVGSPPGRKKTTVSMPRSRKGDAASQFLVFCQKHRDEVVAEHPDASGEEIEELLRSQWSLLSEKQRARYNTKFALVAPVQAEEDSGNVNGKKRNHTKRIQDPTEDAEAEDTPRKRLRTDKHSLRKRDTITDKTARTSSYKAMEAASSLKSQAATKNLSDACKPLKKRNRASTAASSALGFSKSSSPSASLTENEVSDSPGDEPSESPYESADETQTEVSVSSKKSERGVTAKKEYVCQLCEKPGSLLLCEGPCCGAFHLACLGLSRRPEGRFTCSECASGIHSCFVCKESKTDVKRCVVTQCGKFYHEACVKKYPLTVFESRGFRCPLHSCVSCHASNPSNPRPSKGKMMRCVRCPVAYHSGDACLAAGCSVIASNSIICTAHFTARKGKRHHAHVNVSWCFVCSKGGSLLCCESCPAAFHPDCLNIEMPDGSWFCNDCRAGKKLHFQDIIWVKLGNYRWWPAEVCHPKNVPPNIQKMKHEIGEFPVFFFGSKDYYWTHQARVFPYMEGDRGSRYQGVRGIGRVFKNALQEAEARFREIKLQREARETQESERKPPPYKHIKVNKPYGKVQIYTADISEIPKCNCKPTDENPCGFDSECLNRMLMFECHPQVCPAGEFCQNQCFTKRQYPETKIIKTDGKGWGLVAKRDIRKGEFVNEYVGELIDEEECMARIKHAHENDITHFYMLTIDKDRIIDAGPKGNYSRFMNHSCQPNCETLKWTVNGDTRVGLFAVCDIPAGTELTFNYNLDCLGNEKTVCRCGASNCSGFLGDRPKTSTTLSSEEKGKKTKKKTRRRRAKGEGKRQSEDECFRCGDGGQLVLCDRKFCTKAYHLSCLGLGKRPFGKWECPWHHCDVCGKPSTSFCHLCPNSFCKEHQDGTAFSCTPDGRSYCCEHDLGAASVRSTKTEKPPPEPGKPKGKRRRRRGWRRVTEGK

[4] = Tmax in CD-1 mouse at 2 mg/kg, ip measured up to 24 hrs by LC-MS/MS; type: ADME, organism-based; conditions: in vivo
Method in brief: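 CD-1 mice dosed at 2 mg/kg i.p. or i.v., n = 3 per group. Blood sampled at 0, 0.083, 0.25, 0.5, 1, 2, 4, 6, 8 and 24 h and spun for plasma. Internal standard added, deproteinized with methanol/acetonitrile (1:1), supernatant diluted and analysed by LC/MS/MS.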

[5] = Inhibition of PAK1 transcriptional activity in human KMS-11 cells assessed as reduction in H3K36 methylation at 10 uM measured after 72 hrs by chip q-PCR analysis
[6] = target: Histone-lysine N-methyltransferase 2B (Homo sapiens, UniProt Q9UMN6); experiment: Inhibition of MLL4 (unknown origin) using SAM as substrate preincubated for 10 mins followed by substrate addition measured after 4 hrs by HTRF method
Histone-lysine N-methyltransferase 2B, sequence (Q9UMN6 whole entry): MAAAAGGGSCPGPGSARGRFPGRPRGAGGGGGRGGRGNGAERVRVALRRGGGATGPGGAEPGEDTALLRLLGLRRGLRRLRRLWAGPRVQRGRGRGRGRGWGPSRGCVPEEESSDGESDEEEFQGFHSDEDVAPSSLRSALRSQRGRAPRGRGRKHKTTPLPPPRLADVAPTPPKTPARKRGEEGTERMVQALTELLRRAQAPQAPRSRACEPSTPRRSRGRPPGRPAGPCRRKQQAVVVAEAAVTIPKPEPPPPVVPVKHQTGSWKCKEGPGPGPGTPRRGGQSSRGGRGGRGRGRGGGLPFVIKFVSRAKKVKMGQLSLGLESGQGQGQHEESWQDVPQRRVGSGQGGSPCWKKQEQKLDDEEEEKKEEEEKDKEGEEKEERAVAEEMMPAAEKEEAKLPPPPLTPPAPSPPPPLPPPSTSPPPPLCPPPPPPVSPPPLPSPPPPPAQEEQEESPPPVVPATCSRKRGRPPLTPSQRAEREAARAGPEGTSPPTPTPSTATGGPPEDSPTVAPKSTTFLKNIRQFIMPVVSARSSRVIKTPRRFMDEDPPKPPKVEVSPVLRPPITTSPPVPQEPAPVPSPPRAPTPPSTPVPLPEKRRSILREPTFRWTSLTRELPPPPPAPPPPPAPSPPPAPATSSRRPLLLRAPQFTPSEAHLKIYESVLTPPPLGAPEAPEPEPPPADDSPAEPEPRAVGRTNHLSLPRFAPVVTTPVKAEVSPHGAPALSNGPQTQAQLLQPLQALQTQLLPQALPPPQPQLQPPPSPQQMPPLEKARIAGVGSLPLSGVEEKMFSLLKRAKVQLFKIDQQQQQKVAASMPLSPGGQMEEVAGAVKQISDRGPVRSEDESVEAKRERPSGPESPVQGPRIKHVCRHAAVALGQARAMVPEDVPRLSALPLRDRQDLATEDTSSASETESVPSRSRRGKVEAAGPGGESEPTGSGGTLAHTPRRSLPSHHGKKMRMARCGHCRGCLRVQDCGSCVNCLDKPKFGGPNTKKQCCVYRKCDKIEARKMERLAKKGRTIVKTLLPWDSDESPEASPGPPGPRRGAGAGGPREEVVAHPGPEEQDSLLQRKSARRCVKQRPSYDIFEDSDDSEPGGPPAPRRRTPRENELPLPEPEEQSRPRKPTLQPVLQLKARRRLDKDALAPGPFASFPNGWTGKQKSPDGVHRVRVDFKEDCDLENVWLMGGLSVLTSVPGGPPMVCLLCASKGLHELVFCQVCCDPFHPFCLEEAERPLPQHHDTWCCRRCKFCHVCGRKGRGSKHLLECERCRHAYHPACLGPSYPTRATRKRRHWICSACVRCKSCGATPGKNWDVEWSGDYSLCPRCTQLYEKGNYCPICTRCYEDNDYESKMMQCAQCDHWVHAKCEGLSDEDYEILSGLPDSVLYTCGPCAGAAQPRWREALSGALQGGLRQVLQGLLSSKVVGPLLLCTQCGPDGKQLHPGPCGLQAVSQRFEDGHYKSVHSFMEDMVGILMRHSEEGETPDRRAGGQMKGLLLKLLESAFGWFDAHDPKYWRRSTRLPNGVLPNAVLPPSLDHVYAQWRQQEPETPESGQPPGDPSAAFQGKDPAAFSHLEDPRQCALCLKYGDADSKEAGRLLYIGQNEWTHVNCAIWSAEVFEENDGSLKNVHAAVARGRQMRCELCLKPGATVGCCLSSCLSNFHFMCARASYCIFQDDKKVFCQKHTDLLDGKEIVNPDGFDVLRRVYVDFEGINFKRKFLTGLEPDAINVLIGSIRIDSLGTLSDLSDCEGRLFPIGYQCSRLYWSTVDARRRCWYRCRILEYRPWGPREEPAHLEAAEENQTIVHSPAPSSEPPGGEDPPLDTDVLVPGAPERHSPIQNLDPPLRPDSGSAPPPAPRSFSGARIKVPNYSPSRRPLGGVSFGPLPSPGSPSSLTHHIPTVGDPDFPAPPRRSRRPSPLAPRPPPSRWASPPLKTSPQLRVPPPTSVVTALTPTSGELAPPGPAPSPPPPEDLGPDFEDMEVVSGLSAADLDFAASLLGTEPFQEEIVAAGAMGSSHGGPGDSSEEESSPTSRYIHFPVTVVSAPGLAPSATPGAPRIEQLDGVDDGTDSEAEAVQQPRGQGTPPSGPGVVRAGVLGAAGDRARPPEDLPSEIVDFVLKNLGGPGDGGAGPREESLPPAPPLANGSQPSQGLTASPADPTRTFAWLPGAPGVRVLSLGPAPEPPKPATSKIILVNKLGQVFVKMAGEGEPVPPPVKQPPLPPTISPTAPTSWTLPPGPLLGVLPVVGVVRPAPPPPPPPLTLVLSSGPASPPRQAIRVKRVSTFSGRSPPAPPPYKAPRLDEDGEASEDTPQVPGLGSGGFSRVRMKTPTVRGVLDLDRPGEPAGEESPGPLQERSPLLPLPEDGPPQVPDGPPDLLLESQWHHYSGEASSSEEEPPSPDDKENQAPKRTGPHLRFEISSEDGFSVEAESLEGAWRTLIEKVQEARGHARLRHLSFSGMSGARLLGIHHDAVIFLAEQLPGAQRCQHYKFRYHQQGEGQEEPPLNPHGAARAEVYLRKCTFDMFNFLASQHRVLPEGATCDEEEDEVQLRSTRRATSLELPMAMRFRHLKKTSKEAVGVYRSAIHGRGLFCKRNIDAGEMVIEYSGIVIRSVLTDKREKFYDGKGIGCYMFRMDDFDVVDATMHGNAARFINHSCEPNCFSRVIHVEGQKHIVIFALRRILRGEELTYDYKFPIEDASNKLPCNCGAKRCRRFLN
Method in brief: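 HTRF assay: inhibitor plus enzyme preincubated 10 min at room temperature, then peptide/SAM mix added and incubated at room temperature. Antibody and SA-XL665 detection mix added for 1 h in subdued light. Emission read at 665 and 620 nm; IC50 from two separate experiments.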

[7] = target: Protransforming growth factor alpha (Homo sapiens) (UniProt P01135); experiment: Inhibition of TGFA transcriptional activity in human KMS-11 cells assessed as reduction in H3K36 methylation at 10 uM measured after 72 hrs by chip q-PCR analysis; type: cell-based
Protransforming growth factor alpha (Homo sapiens), sequence (P01135 whole entry): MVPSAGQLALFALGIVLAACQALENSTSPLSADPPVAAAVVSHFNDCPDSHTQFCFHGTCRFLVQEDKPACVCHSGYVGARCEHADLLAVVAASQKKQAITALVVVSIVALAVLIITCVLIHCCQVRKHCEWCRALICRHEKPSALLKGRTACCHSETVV
Method in brief: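 KMS11 cells treated with test agent or DMSO. ChIP with magnetic-bead enzymatic chromatin IP kit using anti-H3K36me2, anti-histone H3 and IgG control antibodies. H3K36me2 quantified by qPCR with primers spanning the promoter regions of TGFA, MET, PAK1 and RRAS2.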

[8] = Clearance in CD-1 mouse at 2 mg/kg, iv measured up to 24 hrs by LC-MS/MS; type: ADME, organism-based; conditions: in vivo
Method in brief: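 CD-1 mice given a single 2 mg/kg i.v. dose (n = 3). Plasma collected at 0–24 h (0.083, 0.25, 0.5, 1, 2, 4, 6, 8, 24 h), deproteinized with methanol/acetonitrile 1:1 and analysed by LC/MS/MS. Clearance derived from the plasma concentration–time data.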

`Cl.Nc1cccc2c(S(=O)(=O)NCc3ccccc3)cccc12` gave an IC50 [1] of over 20 µM, an IC50 [2] of 0.52 µM and an IC50 [3] of 3.1 µM. The Tmax [4] was 4.98 min, the inhibition [5] was “Active” and the IC50 [6] was over 20 µM. For the same compound, the inhibition [7] was “Active” and the clearance [8] was 163 mL/min/kg.
